In ChEMBL document CHEMBL2029214, “Radiosynthesis and evaluation of an (18)F-labeled positron emission tomography (PET) radioligand for brain histamine subtype-3 receptors based on a nonimidazole 2-aminoethylbenzofuran chemotype” (J Med Chem, 2012):

Legend:
[1] = target: Histamine receptor H3 (Macaca mulatta) (UniProt Q865E1); experiment: Induction of histamine H3 receptor-mediated drug uptake in rhesus monkey brain by PET imaging
In short: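 Male rhesus monkeys (7.3 ± 0.8 kg; n = 4 baseline), ketamine 10 mg/kg i.m. then 1.5% isoflurane in O2. […] [18F]ligand given i.v. Focus 220 microPET, 180 min (one scan 120 min), 45 frames 30 s–5 min, scatter/attenuation corrected, decay-corrected; template-normalized regions; uptake as SUV.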

Histamine H1 receptor = Histamine H1 receptor (Homo sapiens, UniProt P35367); experiment: Binding affinity to human recombinant H1 receptor
Histamine H1 receptor, sequence (P35367 whole entry): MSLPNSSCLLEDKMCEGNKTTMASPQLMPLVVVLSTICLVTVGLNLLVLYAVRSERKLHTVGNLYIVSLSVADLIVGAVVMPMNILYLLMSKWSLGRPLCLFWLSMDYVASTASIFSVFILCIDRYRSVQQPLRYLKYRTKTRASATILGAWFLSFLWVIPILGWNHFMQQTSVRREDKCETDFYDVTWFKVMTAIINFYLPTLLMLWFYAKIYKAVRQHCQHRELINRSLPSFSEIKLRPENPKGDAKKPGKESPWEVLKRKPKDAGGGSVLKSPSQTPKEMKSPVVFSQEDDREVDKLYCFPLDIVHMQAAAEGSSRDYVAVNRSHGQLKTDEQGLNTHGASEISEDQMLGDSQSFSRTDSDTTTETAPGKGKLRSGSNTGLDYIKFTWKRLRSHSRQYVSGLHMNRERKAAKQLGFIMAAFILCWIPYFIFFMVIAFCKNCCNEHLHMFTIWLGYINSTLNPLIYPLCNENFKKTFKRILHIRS

Histamine H2 receptor = Histamine H2 receptor (Homo sapiens, UniProt P25021); experiment: Binding affinity to human recombinant H2 receptor
Histamine H3 receptor = Histamine H3 receptor (Homo sapiens, UniProt Q9Y5N1); experiment: Binding affinity to human recombinant H3 receptor expressed in HEK293T cells; type: cell-based, HEK-293T
Histamine H4 receptor = Histamine H4 receptor (Homo sapiens, UniProt Q9H3N8); experiment: Binding affinity to human recombinant H4 receptor
[2] = target: 5-hydroxytryptamine receptor 1A (Homo sapiens, UniProt P08908); experiment: Binding affinity to human recombinant 5HT1A receptor
[3] = target: 5-hydroxytryptamine receptor 1B (Homo sapiens, UniProt P28222); experiment: Binding affinity to human recombinant 5HT1B receptor
5-hydroxytryptamine receptor 1B, sequence (P28222 whole entry): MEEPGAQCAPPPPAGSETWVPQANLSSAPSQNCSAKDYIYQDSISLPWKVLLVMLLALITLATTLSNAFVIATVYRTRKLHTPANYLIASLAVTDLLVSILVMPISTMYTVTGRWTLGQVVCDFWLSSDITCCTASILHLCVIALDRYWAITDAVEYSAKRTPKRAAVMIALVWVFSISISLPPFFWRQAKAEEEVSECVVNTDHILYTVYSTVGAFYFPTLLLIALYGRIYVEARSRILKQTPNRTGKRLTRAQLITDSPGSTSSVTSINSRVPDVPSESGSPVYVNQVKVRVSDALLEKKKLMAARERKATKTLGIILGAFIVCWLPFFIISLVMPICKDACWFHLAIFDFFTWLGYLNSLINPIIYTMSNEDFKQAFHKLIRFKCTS

[4] = target: 5-hydroxytryptamine receptor 1D (Homo sapiens, UniProt P28221); experiment: Binding affinity to human recombinant 5HT1D receptor
5-hydroxytryptamine receptor 1D, sequence (P28221 whole entry): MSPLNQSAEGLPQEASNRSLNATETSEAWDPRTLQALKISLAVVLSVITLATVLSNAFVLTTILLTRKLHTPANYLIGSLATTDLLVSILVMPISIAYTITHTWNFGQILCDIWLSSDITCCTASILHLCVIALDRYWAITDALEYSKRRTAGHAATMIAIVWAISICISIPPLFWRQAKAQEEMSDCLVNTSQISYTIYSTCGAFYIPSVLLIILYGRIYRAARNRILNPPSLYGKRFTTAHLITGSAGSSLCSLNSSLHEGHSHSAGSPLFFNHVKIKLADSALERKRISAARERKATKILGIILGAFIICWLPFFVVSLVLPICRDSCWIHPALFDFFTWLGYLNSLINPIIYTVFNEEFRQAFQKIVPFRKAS
In short: (§1)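 Ki values were taken from in vitro competitive binding assays against each human recombinant receptor.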

[5] = target: 5-hydroxytryptamine receptor 2A (Homo sapiens, UniProt P28223); experiment: Binding affinity to human recombinant 5HT2A receptor; in short: as §1
[6] = target: 5-hydroxytryptamine receptor 2B (Homo sapiens, UniProt P41595); experiment: Binding affinity to human recombinant 5HT2B receptor
[7] = target: Sodium-dependent dopamine transporter (Homo sapiens, UniProt Q01959); experiment: Binding affinity to human recombinant DAT
[8] = target: Muscarinic acetylcholine receptor M1 (Homo sapiens, UniProt P11229); experiment: Binding affinity to human recombinant M1 receptor
[9] = target: Muscarinic acetylcholine receptor M2 (Homo sapiens, UniProt P08172); experiment: Binding affinity to human recombinant M2 receptor
[10] = target: Muscarinic acetylcholine receptor M3 (Homo sapiens, UniProt P20309); experiment: Binding affinity to human recombinant M3 receptor
[11] = target: Muscarinic acetylcholine receptor M4 (Homo sapiens, UniProt P08173); experiment: Binding affinity to human recombinant M4 receptor
Muscarinic acetylcholine receptor M4, sequence (P08173 whole entry): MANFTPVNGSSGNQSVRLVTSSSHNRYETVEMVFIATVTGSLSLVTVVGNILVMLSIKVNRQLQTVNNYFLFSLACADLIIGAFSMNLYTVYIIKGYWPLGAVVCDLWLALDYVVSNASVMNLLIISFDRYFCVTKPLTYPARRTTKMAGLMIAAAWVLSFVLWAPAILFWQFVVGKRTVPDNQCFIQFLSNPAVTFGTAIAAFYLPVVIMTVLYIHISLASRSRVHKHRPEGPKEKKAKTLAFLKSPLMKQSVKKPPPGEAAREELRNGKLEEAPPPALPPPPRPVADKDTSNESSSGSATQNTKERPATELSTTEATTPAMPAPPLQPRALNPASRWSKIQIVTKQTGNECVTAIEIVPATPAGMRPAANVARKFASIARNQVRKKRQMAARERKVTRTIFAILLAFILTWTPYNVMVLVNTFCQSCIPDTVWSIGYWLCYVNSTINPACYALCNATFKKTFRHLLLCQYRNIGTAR

[12] = target: Muscarinic acetylcholine receptor M5 (Homo sapiens, UniProt P08912); experiment: Binding affinity to human recombinant M5 receptor; in short: as §1
[13] = target: 5-hydroxytryptamine receptor 1E (Homo sapiens, UniProt P28566); experiment: Binding affinity to human recombinant 5HT1E receptor
[14] = target: 5-hydroxytryptamine receptor 2C (Homo sapiens, UniProt P28335); experiment: Binding affinity to human recombinant 5HT2C receptor
5-hydroxytryptamine receptor 2C, sequence (P28335 whole entry): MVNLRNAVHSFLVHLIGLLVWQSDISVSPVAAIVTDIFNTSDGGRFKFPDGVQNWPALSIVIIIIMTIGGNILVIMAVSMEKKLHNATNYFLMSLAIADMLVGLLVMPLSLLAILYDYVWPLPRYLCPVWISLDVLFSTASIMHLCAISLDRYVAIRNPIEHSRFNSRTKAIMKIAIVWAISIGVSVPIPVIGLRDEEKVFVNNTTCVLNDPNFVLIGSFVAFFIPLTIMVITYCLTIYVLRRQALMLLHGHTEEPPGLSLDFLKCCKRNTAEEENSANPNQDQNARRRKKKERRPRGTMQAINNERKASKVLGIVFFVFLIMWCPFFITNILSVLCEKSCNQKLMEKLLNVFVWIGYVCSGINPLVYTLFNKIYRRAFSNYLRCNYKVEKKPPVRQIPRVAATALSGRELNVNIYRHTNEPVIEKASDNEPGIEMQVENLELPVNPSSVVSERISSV

[15] = target: 5-hydroxytryptamine receptor 3A (Homo sapiens, UniProt P46098); experiment: Binding affinity to human recombinant 5HT3 receptor
[16] = target: 5-hydroxytryptamine receptor 6 (Homo sapiens, UniProt P50406); experiment: Binding affinity to human recombinant 5HT6 receptor
[17] = target: 5-hydroxytryptamine receptor 7 (Homo sapiens, UniProt P34969); experiment: Binding affinity to human recombinant 5HT7 receptor
[18] = target: Alpha-1A adrenergic receptor (Homo sapiens, UniProt P35348); experiment: Binding affinity to human recombinant alpha1A adrenergic receptor
[19] = target: Alpha-1B adrenergic receptor (Homo sapiens, UniProt P35368); experiment: Binding affinity to human recombinant alpha1B adrenergic receptor
[20] = target: Alpha-1D adrenergic receptor (Homo sapiens, UniProt P25100); experiment: Binding affinity to human recombinant alpha1D adrenergic receptor
Alpha-1D adrenergic receptor, sequence (P25100 whole entry): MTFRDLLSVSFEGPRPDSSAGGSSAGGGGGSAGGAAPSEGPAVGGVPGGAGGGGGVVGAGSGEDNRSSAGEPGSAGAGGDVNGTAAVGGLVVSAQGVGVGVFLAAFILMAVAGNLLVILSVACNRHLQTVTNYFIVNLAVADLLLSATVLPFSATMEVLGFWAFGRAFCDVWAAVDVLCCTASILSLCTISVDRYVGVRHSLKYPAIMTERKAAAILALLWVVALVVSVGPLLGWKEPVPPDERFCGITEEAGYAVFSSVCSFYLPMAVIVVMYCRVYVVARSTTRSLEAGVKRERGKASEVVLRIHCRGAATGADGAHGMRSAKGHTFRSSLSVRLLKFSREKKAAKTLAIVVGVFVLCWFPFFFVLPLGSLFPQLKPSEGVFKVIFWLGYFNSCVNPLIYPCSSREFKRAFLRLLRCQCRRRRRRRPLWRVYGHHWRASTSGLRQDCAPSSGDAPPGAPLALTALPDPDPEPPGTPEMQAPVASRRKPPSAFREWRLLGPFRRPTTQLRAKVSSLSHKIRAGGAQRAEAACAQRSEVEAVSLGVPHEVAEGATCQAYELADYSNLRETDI

[21] = target: Alpha-2A adrenergic receptor (Homo sapiens, UniProt P08913); experiment: Binding affinity to human recombinant alpha2A adrenergic receptor
[22] = target: Alpha-2B adrenergic receptor (Homo sapiens, UniProt P18089); experiment: Binding affinity to human recombinant alpha2B adrenergic receptor
Alpha-2B adrenergic receptor, sequence (P18089 whole entry): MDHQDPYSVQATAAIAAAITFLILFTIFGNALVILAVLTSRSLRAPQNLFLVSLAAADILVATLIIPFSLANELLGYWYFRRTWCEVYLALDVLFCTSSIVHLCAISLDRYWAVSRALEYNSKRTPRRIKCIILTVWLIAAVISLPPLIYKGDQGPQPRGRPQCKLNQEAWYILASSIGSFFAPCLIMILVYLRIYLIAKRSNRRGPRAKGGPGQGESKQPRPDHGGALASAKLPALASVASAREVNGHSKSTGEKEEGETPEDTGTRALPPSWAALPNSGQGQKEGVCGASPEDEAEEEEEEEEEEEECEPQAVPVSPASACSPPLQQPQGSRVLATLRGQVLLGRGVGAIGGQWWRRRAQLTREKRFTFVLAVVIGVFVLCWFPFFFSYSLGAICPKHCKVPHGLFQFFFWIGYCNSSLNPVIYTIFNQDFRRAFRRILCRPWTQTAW

[23] = target: Alpha-2C adrenergic receptor (Homo sapiens, UniProt P18825); experiment: Binding affinity to human recombinant alpha2C adrenergic receptor
[24] = target: Beta-1 adrenergic receptor (Homo sapiens, UniProt P08588); experiment: Binding affinity to human recombinant beta1 adrenergic receptor
[25] = target: Beta-2 adrenergic receptor (Homo sapiens, UniProt P07550); experiment: Binding affinity to human recombinant beta2 adrenergic receptor
[26] = target: Beta-3 adrenergic receptor (Homo sapiens, UniProt P13945); experiment: Binding affinity to human recombinant beta3 adrenergic receptor
Beta-3 adrenergic receptor, sequence (P13945 whole entry): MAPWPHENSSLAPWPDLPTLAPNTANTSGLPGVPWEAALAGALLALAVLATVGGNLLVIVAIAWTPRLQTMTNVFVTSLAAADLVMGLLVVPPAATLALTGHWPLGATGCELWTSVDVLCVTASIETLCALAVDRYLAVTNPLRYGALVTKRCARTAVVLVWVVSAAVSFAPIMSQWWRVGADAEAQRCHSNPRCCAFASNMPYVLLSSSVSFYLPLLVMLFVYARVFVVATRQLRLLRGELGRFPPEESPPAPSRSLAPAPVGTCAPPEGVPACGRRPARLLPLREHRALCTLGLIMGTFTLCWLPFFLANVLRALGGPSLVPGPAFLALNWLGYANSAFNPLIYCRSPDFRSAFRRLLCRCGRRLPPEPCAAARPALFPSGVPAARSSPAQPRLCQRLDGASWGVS

D(1A) dopamine receptor = D(1A) dopamine receptor (Homo sapiens, UniProt P21728); experiment: Binding affinity to human recombinant Dopamine D1 receptor
D(2) dopamine receptor = D(2) dopamine receptor (Homo sapiens, UniProt P14416); experiment: Binding affinity to human recombinant Dopamine D2 receptor
D(3) dopamine receptor = D(3) dopamine receptor (Homo sapiens, UniProt P35462); experiment: Binding affinity to human recombinant Dopamine D3 receptor
D(3) dopamine receptor, sequence (P35462 whole entry): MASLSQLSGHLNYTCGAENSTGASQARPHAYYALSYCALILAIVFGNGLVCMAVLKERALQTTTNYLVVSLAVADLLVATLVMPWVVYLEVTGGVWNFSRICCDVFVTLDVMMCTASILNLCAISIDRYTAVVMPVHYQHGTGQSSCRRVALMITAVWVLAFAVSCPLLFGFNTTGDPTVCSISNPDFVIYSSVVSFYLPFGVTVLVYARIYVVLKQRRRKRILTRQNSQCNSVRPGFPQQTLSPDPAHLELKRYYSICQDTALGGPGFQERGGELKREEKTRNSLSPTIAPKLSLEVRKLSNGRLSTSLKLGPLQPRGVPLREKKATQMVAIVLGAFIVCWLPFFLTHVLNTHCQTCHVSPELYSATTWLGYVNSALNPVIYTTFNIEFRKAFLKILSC

D(4) dopamine receptor = D(4) dopamine receptor (Homo sapiens, UniProt P21917); experiment: Binding affinity to human recombinant Dopamine D4 receptor
D(1B) dopamine receptor = D(1B) dopamine receptor (Homo sapiens, UniProt P21918); experiment: Binding affinity to human recombinant Dopamine D5 receptor
[27] = target: Sigma non-opioid intracellular receptor 1 (Homo sapiens, UniProt Q99720); experiment: Binding affinity to human recombinant sigma1 receptor
Sigma non-opioid intracellular receptor 1, sequence (Q99720 whole entry): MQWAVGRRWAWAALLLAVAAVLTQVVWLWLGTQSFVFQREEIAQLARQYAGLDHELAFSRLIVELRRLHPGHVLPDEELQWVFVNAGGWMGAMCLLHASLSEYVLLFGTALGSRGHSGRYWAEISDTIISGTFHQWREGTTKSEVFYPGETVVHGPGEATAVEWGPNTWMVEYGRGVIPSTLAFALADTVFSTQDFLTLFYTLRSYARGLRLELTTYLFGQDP

[28] = target: Sodium-dependent serotonin transporter (Homo sapiens, UniProt P31645); experiment: Binding affinity to human recombinant SERT
Sodium-dependent serotonin transporter, sequence (P31645 whole entry): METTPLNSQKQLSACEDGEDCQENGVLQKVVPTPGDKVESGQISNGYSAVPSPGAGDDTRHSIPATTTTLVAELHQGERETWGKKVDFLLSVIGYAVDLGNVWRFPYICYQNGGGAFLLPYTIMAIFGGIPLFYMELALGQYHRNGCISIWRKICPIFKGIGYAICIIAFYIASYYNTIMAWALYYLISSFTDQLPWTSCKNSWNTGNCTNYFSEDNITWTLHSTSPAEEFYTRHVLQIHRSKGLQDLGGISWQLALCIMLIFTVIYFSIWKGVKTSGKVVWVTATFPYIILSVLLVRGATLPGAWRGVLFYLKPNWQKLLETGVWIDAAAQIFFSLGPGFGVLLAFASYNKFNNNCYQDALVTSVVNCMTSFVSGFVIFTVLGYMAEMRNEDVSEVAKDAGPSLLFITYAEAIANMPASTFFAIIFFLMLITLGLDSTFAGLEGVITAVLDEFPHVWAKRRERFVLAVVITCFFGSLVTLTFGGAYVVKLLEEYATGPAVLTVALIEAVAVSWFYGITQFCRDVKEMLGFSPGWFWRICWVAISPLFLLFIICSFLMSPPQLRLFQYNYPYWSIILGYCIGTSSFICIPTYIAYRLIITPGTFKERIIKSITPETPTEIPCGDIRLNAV

[29] = target: Sodium-dependent noradrenaline transporter (Homo sapiens, UniProt P23975); experiment: Binding affinity to human recombinant NET

SMILES | Activity [1] [%] | Ki (Histamine H1 receptor) [µM] | Ki (Histamine H2 receptor) [µM] | Ki (Histamine H4 receptor) [µM] | Ki [2] [µM] | Ki [3] [µM] | Ki [4] [µM] | Ki [5] [µM] | Ki [6] [µM] | Ki [7] [µM] | Ki [8] [µM] | Ki [9] [µM] | Ki [10] [µM] | Ki [11] [µM] | Ki [12] [µM] | Ki [13] [µM] | Ki [14] [µM] | Ki [15] [µM] | Ki [16] [µM] | Ki [17] [µM] | further results
CNC(=O)c1ccc(Oc2ccc3c(c2)CCN(C2CCC2)CC3)nc1 | > 90 | – | – | – | – | – | – | – | – | – | – | – | – | – | – | – | – | – | – | – | –
C[C@@H]1CCCN1CCc1cc2cc(C(=O)c3ccc([N+](=O)[O-])cc3)ccc2o1 | – | 7.05 | 0.923 | > 10 | > 10 | > 10 | 5.24 | 1.36 | > 10 | 0.137 | 0.931 | 0.681 | 0.512 | 0.415 | 0.336 | > 10 | > 10 | > 10 | > 10 | > 10 | Ki (Histamine H3 receptor): 0.0004 µM; Ki [18]: > 10 µM; Ki [19]: > 10 µM; Ki [20]: > 10 µM; Ki [21]: > 10 µM; Ki [22]: > 10 µM; Ki [23]: > 10 µM; Ki [24]: > 10 µM; Ki [25]: > 10 µM; Ki [26]: > 10 µM; Ki (D(1A) dopamine receptor): > 10 µM; Ki (D(2) dopamine receptor): > 10 µM; Ki (D(3) dopamine receptor): > 10 µM; Ki (D(4) dopamine receptor): > 10 µM; Ki (D(1B) dopamine receptor): > 10 µM; Ki [27]: > 10 µM; Ki [28]: > 10 µM; Ki [29]: > 10 µM
COc1ccc2c(c1)C(=O)O[C@]21CC[C@H](C(=O)N(C)CCN2CCCCC2)CC1 | 83 | – | – | – | – | – | – | – | – | – | – | – | – | – | – | – | – | – | – | – | –
C[C@@H]1CCCN1CCc1cc2cc(C(=O)c3ccc(F)cc3)ccc2o1 | – | 5.44 | 1.71 | > 10 | 0.432 | > 10 | 6.38 | 2.72 | 3.15 | > 10 | 3.27 | 0.462 | 0.204 | 0.351 | 0.437 | > 10 | > 10 | > 10 | > 10 | > 10 | Ki [18]: > 10 µM; Ki [19]: > 10 µM; Ki [20]: > 10 µM; Ki [21]: > 10 µM; Ki [22]: > 10 µM; Ki [23]: > 10 µM; Ki [24]: > 10 µM; Ki [25]: > 10 µM; Ki [26]: > 10 µM; Ki (D(1A) dopamine receptor): > 10 µM; Ki (D(2) dopamine receptor): > 10 µM; Ki (D(3) dopamine receptor): > 10 µM; Ki (D(4) dopamine receptor): > 10 µM; Ki (D(1B) dopamine receptor): > 10 µM; Ki [27]: > 10 µM; Ki [28]: > 10 µM; Ki [29]: > 10 µM
